Experimental data taken from ChEMBL document CHEMBL3758117, “Discovery of indeno[1,2-b]quinoxaline derivatives as potential anticancer agents” (Eur J Med Chem, 2016).
The source made the active and inactive calls. No cut-off for these calls is given here.

Tests used:
[1] = Induction of apoptosis in human HuH7 cells assessed as upregulation of Bad expression at 1 to 10 uM after 24 hrs by Western blot analysis; format: functional, cell-based; details: Huh-7
[2] = Cell cycle arrest in human HuH7 cells assessed as accumulation at sub G1 phase at 5 uM for 24 hrs by propidium iodide staining based flow cytometry (reference value: 1.3 +/- 0.7%); format: functional; details: Huh-7
[3] = Antiproliferative activity against human HuH7 cells after 72 hrs by XTT assay; format: functional, cell-based; details: Huh-7, 72 h
Method in brief: (§1)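 Cells kept as monolayers in DMEM with 10% FBS, penicillin, streptomycin and amphotericin at 37°C, 5% CO2. Seeded at 5 x 10³ cells/well and exposed to compound for 72 h in medium with 10% FBS. XTT plus electron-coupling reagent added, 4 h at 37°C, absorbance read at 492 nm. Percent of control growth uses mean absorbance (n = 3). The 50% value is taken from the linear portion of the curve.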

[4] = Cell cycle arrest in human HuH7 cells assessed as accumulation at S phase at 10 uM for 24 hrs by propidium iodide staining based flow cytometry (reference value: 11.4 +/- 2.4%); format: functional; details: Huh-7
Huh-7 [5] = experiment: Induction of apoptosis in human HuH7 cells assessed as downregulation of PARP expression at 1 to 10 uM after 24 hrs by Western blot analysis; format: functional, cell-based
Method in brief: (§2)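 Huh-7 cells were treated with DMSO or compound at 1, 5 and 10 μM for 24 h. Cells were lysed in NP-40 buffer with protease and phosphatase inhibitors, and protein was measured by Bradford. Lysate protein was resolved by SDS-PAGE and transferred to PVDF. Membranes were blocked in 5% milk, probed with primary antibodies for 2 h and secondary antibodies for 30 min, and detected by ECL, with β-actin as loading control.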

[6] = Cell cycle arrest in human HuH7 cells assessed as accumulation at G2/M phase at 1 uM for 24 hrs by propidium iodide staining based flow cytometry (reference value: 25.2 +/- 3.5%); format: functional; details: Huh-7
[7] = molecular target: DNA topoisomerase 2-alpha (Homo sapiens) (UniProt P11388); experiment: Inhibition of human DNA topoisomerase 2-mediated relaxation of supercoiled pBR322 DNA at 10 uM after 30 mins by ethidium bromide staining based agarose gel electrophoresis
DNA topoisomerase 2-alpha (Homo sapiens), sequence (P11388 whole entry): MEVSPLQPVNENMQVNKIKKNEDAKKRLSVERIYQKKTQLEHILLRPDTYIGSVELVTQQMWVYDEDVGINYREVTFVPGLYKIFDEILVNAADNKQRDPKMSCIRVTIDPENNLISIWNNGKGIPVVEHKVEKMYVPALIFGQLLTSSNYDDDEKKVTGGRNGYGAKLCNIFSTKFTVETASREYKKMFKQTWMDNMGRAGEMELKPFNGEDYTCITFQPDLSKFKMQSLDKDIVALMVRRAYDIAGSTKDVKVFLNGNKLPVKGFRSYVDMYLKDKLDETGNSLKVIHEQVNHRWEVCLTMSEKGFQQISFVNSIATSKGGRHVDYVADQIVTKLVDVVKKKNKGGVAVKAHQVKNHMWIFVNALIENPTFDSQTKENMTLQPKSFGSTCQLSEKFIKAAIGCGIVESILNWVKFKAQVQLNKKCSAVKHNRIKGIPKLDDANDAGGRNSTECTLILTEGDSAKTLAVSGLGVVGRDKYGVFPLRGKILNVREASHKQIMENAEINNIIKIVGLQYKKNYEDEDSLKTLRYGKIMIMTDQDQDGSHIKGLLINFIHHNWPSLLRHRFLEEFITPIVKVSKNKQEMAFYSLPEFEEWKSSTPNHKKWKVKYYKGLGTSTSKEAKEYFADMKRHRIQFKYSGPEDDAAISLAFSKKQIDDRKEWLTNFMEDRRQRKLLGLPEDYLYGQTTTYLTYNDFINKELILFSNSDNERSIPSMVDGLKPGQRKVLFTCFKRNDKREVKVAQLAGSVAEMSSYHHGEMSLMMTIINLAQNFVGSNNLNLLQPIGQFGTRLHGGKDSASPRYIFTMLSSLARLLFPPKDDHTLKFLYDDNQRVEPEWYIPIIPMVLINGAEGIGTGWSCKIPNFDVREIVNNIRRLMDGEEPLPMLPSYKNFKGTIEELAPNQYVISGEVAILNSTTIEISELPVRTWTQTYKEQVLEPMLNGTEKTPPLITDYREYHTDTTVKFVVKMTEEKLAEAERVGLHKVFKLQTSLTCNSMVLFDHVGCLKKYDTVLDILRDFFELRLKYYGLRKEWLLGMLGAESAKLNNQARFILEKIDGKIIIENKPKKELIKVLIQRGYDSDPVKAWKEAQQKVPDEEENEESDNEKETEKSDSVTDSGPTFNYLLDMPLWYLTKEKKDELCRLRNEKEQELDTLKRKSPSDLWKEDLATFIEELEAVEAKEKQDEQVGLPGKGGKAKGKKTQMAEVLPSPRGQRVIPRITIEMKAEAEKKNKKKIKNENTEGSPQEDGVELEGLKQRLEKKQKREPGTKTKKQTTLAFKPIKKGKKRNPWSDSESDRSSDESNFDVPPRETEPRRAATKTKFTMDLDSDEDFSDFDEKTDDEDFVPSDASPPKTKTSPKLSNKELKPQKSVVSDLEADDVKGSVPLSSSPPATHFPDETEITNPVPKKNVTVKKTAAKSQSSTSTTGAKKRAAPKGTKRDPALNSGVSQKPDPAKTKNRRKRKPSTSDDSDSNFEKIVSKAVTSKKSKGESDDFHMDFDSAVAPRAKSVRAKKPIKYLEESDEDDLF
Method in brief: (§3)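 Human topo I or topo II (2 units) was reacted with 0.2 μg supercoiled pBR322 in 20 μl Tris-HCl pH 7.5 containing KCl, DTT, EDTA, MgCl2 and BSA, with DMSO held at 0.5%, for 30 min at 37°C. The reaction was stopped with SDS. Samples were run on 1% agarose in Tris-acetate/EDTA at 1.5 V/cm for 2-3 h and stained with ethidium bromide. Relaxation was quantified by densitometry of the supercoiled band area.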

[8] = Downregulation of cyclin B1 expression in human HuH7 cells at 1 to 10 uM after 24 hrs by immunoblot analysis; format: functional, cell-based; details: Huh-7; method in brief: as §2
[9] = Downregulation of cyclin A expression in human HuH7 cells at 1 to 10 uM after 24 hrs by immunoblot analysis; format: functional, cell-based; details: Huh-7; method in brief: as §2
[10] = Induction of apoptosis in human HuH7 cells assessed as upregulation of Bax expression at 1 to 10 uM after 24 hrs by Western blot analysis; format: functional, cell-based; details: Huh-7; method in brief: as §2
[11] = Cell cycle arrest in human HuH7 cells assessed as accumulation at G2/M phase at 10 uM for 24 hrs by propidium iodide staining based flow cytometry (reference value: 25.2 +/- 3.5%); format: functional; details: Huh-7
[12] = Antiproliferative activity against human H1299 cells after 72 hrs by XTT assay; format: functional, cell-based; details: NCI-H1299, 72 h; method in brief: as §1
MRC5 [13] = experiment: Antiproliferative activity against human MRC5 cells after 72 hrs by XTT assay; format: cell-based; details: MRC5, 72 h; method in brief: as §1
[14] = Cell cycle arrest in human HuH7 cells assessed as accumulation at subG1 phase at 1 uM for 24 hrs by propidium iodide staining based flow cytometry (reference value: 1.3 +/- 0.7%); format: functional; details: Huh-7
[15] = molecular target: T1, DNA topoisomerase 1 (Homo sapiens) (UniProt P11387); experiment: Inhibition of human DNA topoisomerase 1-mediated relaxation of supercoiled pBR322 DNA at 100 uM after 30 mins by ethidium bromide staining based agarose gel electrophoresis; method in brief: as §3
T1 sequence (whole entry): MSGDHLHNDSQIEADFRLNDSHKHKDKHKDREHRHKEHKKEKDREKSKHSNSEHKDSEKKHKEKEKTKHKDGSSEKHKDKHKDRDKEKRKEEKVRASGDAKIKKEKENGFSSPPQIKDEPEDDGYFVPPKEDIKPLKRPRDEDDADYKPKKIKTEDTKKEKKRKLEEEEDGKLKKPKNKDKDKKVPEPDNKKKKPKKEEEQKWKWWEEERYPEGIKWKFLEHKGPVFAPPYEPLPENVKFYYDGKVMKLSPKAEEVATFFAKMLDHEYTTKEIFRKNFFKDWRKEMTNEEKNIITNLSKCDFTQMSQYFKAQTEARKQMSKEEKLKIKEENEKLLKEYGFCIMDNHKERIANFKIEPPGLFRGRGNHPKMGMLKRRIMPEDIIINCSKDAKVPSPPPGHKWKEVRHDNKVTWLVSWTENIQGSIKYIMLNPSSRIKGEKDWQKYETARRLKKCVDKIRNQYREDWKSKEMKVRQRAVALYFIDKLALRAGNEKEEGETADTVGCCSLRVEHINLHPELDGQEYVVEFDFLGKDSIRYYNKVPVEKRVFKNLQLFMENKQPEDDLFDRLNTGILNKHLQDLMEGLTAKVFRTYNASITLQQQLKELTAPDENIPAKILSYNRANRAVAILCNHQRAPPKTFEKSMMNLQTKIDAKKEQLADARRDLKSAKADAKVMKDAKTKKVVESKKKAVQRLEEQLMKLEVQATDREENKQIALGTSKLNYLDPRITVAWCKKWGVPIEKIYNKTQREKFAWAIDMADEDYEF

MRC5 [16] = experiment: Selectivity index, ratio of IC50 for human MRC5 cells to IC50 for human MDA-MB-231 cells; format: functional
[17] = Cell cycle arrest in human HuH7 cells assessed as accumulation at G1 phase at 1 uM for 24 hrs by propidium iodide staining based flow cytometry (reference value: 62.1 +/- 1.4%); format: functional; details: Huh-7
Huh-7 [18] = experiment: Selectivity index, ratio of IC50 for human MRC5 cells to IC50 for human HuH7 cells; format: functional
[19] = Cell cycle arrest in human HuH7 cells assessed as accumulation at G1 phase at 5 uM for 24 hrs by propidium iodide staining based flow cytometry (reference value: 62.1 +/- 1.4%); format: functional; details: Huh-7
[20] = Effect on total protein expression of Akt in human HuH7 cells at 1 to 10 uM after 24 hrs by immunoblot analysis; format: cell-based; details: huh-7, 24 h; method in brief: as §2
[21] = molecular target: RAC-alpha serine/threonine-protein kinase (Homo sapiens) (UniProt P31749); experiment: Inhibition of AKT1 phosphorylation in human HuH7 cells at 1 to 10 uM after 24 hrs by immunoblot analysis; format: cell-based; details: Huh-7; method in brief: as §2
RAC-alpha serine/threonine-protein kinase (Homo sapiens), sequence (P31749 whole entry): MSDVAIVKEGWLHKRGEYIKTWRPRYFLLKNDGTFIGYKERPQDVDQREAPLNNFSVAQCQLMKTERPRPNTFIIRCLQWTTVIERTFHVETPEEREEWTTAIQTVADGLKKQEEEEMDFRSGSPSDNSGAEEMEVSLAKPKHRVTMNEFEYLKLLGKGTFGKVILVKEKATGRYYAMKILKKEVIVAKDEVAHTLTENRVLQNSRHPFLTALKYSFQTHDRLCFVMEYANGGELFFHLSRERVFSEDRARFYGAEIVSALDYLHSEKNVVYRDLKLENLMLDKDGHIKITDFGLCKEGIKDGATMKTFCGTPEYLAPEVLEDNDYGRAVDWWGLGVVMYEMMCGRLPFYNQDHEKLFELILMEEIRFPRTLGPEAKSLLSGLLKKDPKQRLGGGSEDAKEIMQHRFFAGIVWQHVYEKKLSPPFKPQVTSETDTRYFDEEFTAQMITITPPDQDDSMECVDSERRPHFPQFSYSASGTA

[22] = Downregulation of cyclin D1 expression in human HuH7 cells at 1 to 10 uM after 24 hrs by immunoblot analysis; format: functional, cell-based; details: Huh-7; method in brief: as §2
[23] = Cell cycle arrest in human HuH7 cells assessed as accumulation at G2/M phase at 5 uM for 24 hrs by propidium iodide staining based flow cytometry (reference value: 25.2 +/- 3.5%); format: functional; details: Huh-7

With `CN(C)CCCNC(=O)c1cccc2nc3c(nc12)-c1ccccc1/C3=N\OCCCN(C)C.Cl` the Activity [1] was “Dose-dependent effect”, the Activity [2] was 11.5% and the IC50 [3] was 0.64 µM. The Activity [4] was 38.4%, the Activity (Huh-7 [5]) was “Dose-dependent effect” and the Activity [6] was 19.3%. For the same molecule, the “topoisomerase 2 inhibition (active/not active)” value [7] was “Active”, the Activity [8] was “Active” and the Activity [9] was “Active”. The Activity [10] was “Dose-dependent effect”, the Activity [11] was 7.8% and the IC50 [12] was 5.78 µM. The IC50 (MRC5 [13]) was 31.5 µM, the Activity [14] was 3.8% and the “topoisomerase 1 inhibition (active/inactive)” value [15] was “Active”. For the same molecule, the “Ratio IC50” value (MRC5 [16]) was 36.22, the Activity [17] was 55.3% and the “Ratio IC50” value (Huh-7 [18]) was 49.23. For the same molecule, the Activity [19] was 35.1%, the Activity [20] was “Non-toxic” and the inhibition [21] was “Active”. The Activity [22] was “Active” and the Activity [23] was 22.9%.
